Screening data: PubChem, several laboratories
hERG protect: compounds protecting human hERG from proarrhythmic drug block; actives 0.51% (n = 310,000); activation (rescue from dofetilide block), less the hit threshold, % at 10 µM; Q12809; CHO-hERG, FluxOR thallium flux, dofetilide IC70 present; AID 1511;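 active = activation above the mean of controls blocked by dofetilide plus 5 SD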;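 note: thallium influx through hERG after potassium depolarization seen as dye fluorescence rise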
KCNK9 inh: blocks the human KCNK9 two-pore domain potassium channel | B-score at 10 µM | actives 1.2% (n = 310,000) | HEK293 KCNK9, FluxOR thallium flux fluorescence; hits give low values | Q9NPC2;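 active = ratio B-score over 3 SD below the library mean, with starting fluorescence within 5 SD of its mean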;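 note: negative B-score means less thallium flux so channel inhibition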
KCNQ1 act: potentiators or activators of human KCNQ1 potassium channel; actives 0.35% (n = 310,000); B-score at 10 µM; CHO-K1 KCNQ1, thallium flux FluxOR fluorescence; hits give high values; P51787;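 active = fluorescence ratio B-score, a plate-corrected score, at least three library SD, with initial intensity B-score within 5 SD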
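Assay system: CHO-K1 cells stably expressing KCNQ1; Medium: assay buffer with matched DMSO; Also added: K+/Tl+ depolarizing stimulus; Dosing: single dose; Timing: dye 90 min, compound 20 min, room temperature; Measured by: kinetic FluxOR thallium fluorescence, 10-s 1-Hz baseline, 110-s post-stimulus read; Read-out: peak-minus-minimum fluorescence over initial fluorescence, negative-control normalized, B-scored.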
KCNQ1 block: blocks the human KCNQ1 potassium channel; P51787; CHO-K1 KCNQ1, FluxOR thallium flux fluorescence; hits give high values; B-score at 10 µM; actives 1.3% (n = 310,000); AID 2642;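 active = compounds whose thallium flux B-score, printed positive for inhibition, exceeds three library SD while starting fluorescence stays within three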;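 note: channel opened by potassium depolarization with thallium stimulus after 20 min compound exposure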
KCC2 mod: modulators of human KCC2 chloride dependent transport; B-score of Tl+ flux slope (higher = more flux/activation; lower = inhibition) at 10 µM; KCC2 cells, thallium flux FluoZin-2 fluorescence; actives 2.2% (n = 190,000);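 active = thallium flux slope and its plate-corrected score both differing from the plate sample mean at a set confidence after two filtering rounds, in either direction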;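 note: slope of fluorescence scaled to starting intensity during 10 to 20 s after thallium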
KCNK3 inh: human KCNK3 channel inhibition, primary screen. CHO-KCNK3 thallium flux, FluxOR fluorescence; hits give low values. B-score at 10 µM. actives 0.84% (n = 340,000). AID 602410;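 active = B-score under library mean minus 4 SD, starting fluorescence ratio at most library mean plus 5 SD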;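 note: more negative B-score means stronger inhibition of thallium flux through KCNK3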
KCNK9 inh conf: human KCNK9 inhibitor confirmation | shares compounds with KCNK9 inh | HEK293 KCNK9 cells, FluxOR thallium flux fluorescence | inhibition, % at 10 µM | actives 43% (n = 4,900) | AID 492992;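 active = thallium signal inhibited by more than 5 SD of the compound-free buffer control wells, on both duplicate plates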;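 note: 0% = assay buffer control wells without compound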
Kir2-1 spec: tests whether KCNK9 modulators also affect mouse Kir2.1; shares compounds with KCNK9 inh; Kir2.1 cells, FluxOR thallium flux fluorescence; inhibition, % at 10 µM; actives 4% (n = 4,900);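 active = thallium signal drop more than 5 SD beyond the mean of the no-compound control wells, seen in both duplicate plates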;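 note: signal is fluorescence rise after thallium addition divided by baseline fluorescence; plate controls were assay buffer only for no effect and full block by chlorpromazine control for full effect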
Target sequence (P35561 whole entry, looked up): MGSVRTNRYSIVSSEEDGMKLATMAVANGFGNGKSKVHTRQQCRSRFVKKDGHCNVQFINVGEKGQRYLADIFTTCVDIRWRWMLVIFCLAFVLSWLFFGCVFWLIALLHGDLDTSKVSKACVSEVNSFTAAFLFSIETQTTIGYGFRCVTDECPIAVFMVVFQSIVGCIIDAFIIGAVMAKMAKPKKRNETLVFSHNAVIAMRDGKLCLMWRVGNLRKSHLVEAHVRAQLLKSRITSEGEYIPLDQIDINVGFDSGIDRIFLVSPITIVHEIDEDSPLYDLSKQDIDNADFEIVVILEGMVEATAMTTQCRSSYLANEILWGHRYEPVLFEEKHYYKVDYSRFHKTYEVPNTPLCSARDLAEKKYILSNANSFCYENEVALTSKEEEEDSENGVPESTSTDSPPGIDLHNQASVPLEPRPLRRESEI
HEK293 Tl ctr: second check of KCNK9 modulator effects in non-induced HEK293 cells. actives 40% (n = 4,900). shares compounds with KCNK9 inh. inhibition, % at 10 µM. AID 492997. FluxOR thallium flux;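 active = thallium signal drop beyond 5 SD of the untreated control mean, on both duplicate plates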;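 note: plate controls were buffer only IC0 wells for no effect and SID17386958 at its maximal inhibitory level for full effect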
Starred values were filed as active, the others as inactive; i = inactive; x = not tested or not shown. Shown are actives, neighbours in structure and some others; about 4.1% of the full set was active somewhere.

SMILES	hERG protect	KCNK9 inh	KCNQ1 act	KCNQ1 block	KCC2 mod	KCNK3 inh	KCNK9 inh conf	Kir2-1 spec	HEK293 Tl ctr
CCc1nnc(NC(=O)CSc2nnc(-c3ccoc3C)n2-c2cccc(C)c2)s1	-2	i	i	i	-1.3	i	x	x	x
COc1ccc(NS(=O)(=O)c2cc(NC(=O)CCSc3ccccc3)ccc2OC)cc1	1	i	i	i	-3.4	i	i	i	i
COc1ccc(/C=N/NC(=O)c2cccc(NC(=O)c3ccccc3Cl)c2)cc1	-7	i	i	i	x	i	x	x	x
O=C(N/N=C/c1cn(-c2ccccc2)nc1-c1ccc(F)cc1)c1ccc2c(c1)OCO2	-24	-10*	i	i	-0.55	i	55%*	i	i
Cn1c2ccccc2c(=O)c2ccc(-c3ccc4c(c3)OCO4)cc21	-17	-8.9*	i	i	x	i	64%*	i	i
CCC1S/C(=N/N=C/c2ccco2)N(Cc2ccccc2)C1=O (stereo not drawn)	-11	i	i	i	0.031	i	x	x	x
Cc1ccccc1N1CCN(CCN2C(=O)CC(=C3c4ccccc4-c4ccccc43)C2=O)CC1	-14	i	i	i	-0.13	i	x	x	x
CCc1c(C)nc2ccc(Br)cc2c1SCCC#N	-14	i	i	i	-0.46	i	x	x	x
Cc1cc(NC(=O)c2sc3ccccc3c2O)no1	-5	i	i	i	x	i	x	x	x
CN(C(=O)c1ccc(S(=O)(=O)N(C)C)cc1)c1ccc2ccccc2c1	-3	i	i	i	x	i	x	x	x
COc1ccc(C(=O)NC(=S)N2CCOCC2)cc1OC	-15	i	i	i	1.2	i	x	x	x
O=C(/C=C/c1ccccc1)c1cc(Br)ccc(=O)c1O	12*	i	22*	i	16*	i	i	i	i
Cc1cc(C(=O)NCC(=O)OC(C(=O)Nc2cc(C(F)(F)F)ccc2Cl)c2ccccc2)ccc1[N+](=O)[O-] (stereo not drawn)	-6	-20*	i	i	0.28	-9.5*	62%*	i	32%*
CSc1ccccc1NC(=O)c1ccc(CN2CCOCC2)cc1	-5	-11*	i	i	-0.071	i	i	i	i
C=CCNC(=O)c1c(CSc2ccc(Cl)cc2)noc1C(=O)NCc1ccccc1	-21	i	i	i	x	i	i	i	i
CCOc1ccc(COC(=O)C2CC(=O)N(CCc3ccccc3)C2)cc1OC (stereo not drawn)	x	x	x	x	x	i	x	x	x
Cc1nonc1OCC(C)(COc1nonc1C)NC(=O)c1ccc(Cl)cc1	-10	-9.1*	i	i	-1.1	i	46%*	i	36%*
Brc1ccc(-c2noc(COc3ccc4c(c3)CCC4)n2)o1	-18	i	i	i	-0.052	i	i	i	i
C/C(=N\NC(=O)c1ccccc1O)C1CC1	-6	i	i	i	x	i	x	x	x
COc1ccccc1CNC(=O)CCNS(=O)(=O)c1cc(Br)cnc1N	-9	i	i	i	x	i	x	x	x
CC(/C=C1\SC(=S)N(C(C(=O)O)c2ccccc2)C1=O)=C\c1ccccc1 (stereo not drawn)	-19	i	i	i	-1.7	i	i	i	i
Cc1nc(NCCN2CCOCC2)c2nnn(Cc3c(F)cccc3Cl)c2n1	-9	i	i	i	0.25	i	x	x	x
